ROMK mod = human ROMK K+ channel modulation, primary screen; 130,000 compounds, 2% hits; B-score at 10 µM; P48048; Tet-inducible ROMK, thallium flux fluorescence; actives lie on both sides;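 active means signal ratio slope over the read window, or its plate-corrected B-score, at least 3 SD from the plate mean, either direction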;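 further: B-score of the F/F0 ratio slope over 7 to 12 s after thallium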
Target sequence (P48048 whole entry, looked up): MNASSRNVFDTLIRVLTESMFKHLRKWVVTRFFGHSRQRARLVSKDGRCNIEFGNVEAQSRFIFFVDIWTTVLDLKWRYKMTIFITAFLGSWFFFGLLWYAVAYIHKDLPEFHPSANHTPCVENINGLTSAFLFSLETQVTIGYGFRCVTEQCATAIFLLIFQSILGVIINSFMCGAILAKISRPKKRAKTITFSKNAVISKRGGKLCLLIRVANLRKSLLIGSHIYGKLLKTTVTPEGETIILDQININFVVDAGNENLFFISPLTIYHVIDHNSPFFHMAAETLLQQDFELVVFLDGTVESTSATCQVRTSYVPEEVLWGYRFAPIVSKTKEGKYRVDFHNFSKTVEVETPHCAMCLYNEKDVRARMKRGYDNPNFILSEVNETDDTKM
KCC2 mod = KCC2 (human) Cl- transport modulation; KCC2 cells, thallium flux FluoZin-2 fluorescence; 190,000 compounds, 2.2% hits; AID 1456; B-score of Tl+ flux slope (higher = more flux/activation; lower = inhibition) at 10 µM;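 active means thallium flux slope and its plate-corrected score both differing from the plate sample mean at a set confidence after two filtering rounds, in either direction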;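 further: slope of fluorescence scaled to starting intensity during 10 to 20 s after thallium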
ABCB1 block = inhibitors of human ABCB1 transporter, ABCG2 counter-screen; CCRF-Adr cells, JC-1 efflux, flow cytometry; 190,000 compounds, 0.067% hits; inhibition, % at 6.6 µM; in the data active means inhibition above about 40%;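 further: higher value means more JC-1 retained so stronger ABCB1 efflux block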
PMI act satM6P = activators of human phosphomannose isomerase at near-saturating mannose 6-phosphate | P34949 | AID 1216 | activation factor at 20 µM | coupled PMI enzyme assay, resazurin fluorescence, 20 min; hits give high values; 1 = untreated enzyme, 0 = substrate-free blank | 190,000 compounds, 0.34% hits;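 active means activation factor of 2 or more at 20 µM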
Target sequence (P34949 whole entry, looked up): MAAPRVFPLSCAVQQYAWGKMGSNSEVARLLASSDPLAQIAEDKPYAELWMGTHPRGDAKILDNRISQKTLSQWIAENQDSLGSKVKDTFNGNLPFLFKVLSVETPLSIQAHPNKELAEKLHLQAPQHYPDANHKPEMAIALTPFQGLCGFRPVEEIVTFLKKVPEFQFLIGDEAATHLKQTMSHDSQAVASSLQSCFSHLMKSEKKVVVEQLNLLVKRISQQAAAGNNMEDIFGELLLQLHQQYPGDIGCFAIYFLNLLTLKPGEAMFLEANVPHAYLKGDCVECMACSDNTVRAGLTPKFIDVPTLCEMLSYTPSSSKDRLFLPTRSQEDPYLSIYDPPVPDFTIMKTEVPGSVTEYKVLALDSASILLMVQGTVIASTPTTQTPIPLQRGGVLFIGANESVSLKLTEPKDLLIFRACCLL
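assay system = human phosphomannose isomerase with PGI, G6PDH, diaphorase coupling enzymes | quantity = 15 ng/mL PMI | incubation = enzyme reaction with compound 20 min at room temperature | medium = HEPES pH 7.4 buffer with MgCl2 and Tween-20 | compound dosing = one concentration, 20 µM, in 1% DMSO | measured by = Diaphorase-driven resazurin-to-resorufin fluorescence, excitation 544, emission 590 nm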
PMI act = phosphomannose isomerase (human) activation; P34949; purified human PMI, coupled resazurin fluorescence, 20 min; hits give high values; 1 = vehicle control, 0 substrate-free wells; activation factor at 20 µM; 190,000 compounds, 0.005% hits; AID 1214;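 active means activation factor of 2 or more at 20 µM, relative to plate controls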
ABCG2 block = inhibitors of human ABCG2 transporter, ABCB1 counter-screen | IgMXP3 cells, JC-1 efflux, flow cytometry | Q9UNQ0 | AID 1325 | inhibition, % at 6.6 µM | 190,000 compounds, 0.1% hits;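 active means inhibition above 80%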
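Test system: ABCG2 IgMXP3 and barcoded ABCB1 CCRF-Adr cell mix; Schedule: cells with compound and JC-1, 10 min at 25 °C, rotating, no wash; Technique: flow cytometry of retained JC-1 fluorescence; Measure: % inhibition of efflux relative to nicardipine and DMSO; Controls: nicardipine high and DMSO low controls.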
KCC2 secondary = KCC2 (human) modulation, secondary assay; HEK293-KCC2, thallium flux, FluoZin2 fluorescence; hits give high values; 3,700 compounds, 15% hits; normalised thallium flux (F/F0 slope) at 10 µM; shares compounds with KCC2 mod;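 active means thallium flux slope above the same plate's solvent-only control mean plus 3 SD; inconclusive means the two replicate wells disagree; inactive means no significant difference from solvent-only control wells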
KCC2 bumet counter = bumetanide-insensitive thallium flux in KCC2 cells with ouabain, counter-screen. shares compounds with KCC2 mod. HEK293-KCC2 + bumetanide/ouabain, thallium flux FluoZin2; hits give high values. normalized thallium flux at 10 µM. 3,700 compounds, 49% hits;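 active means thallium entry rate above the same plate's blocked-transporter control wells by more than 3 SD; inconclusive means the two repeat wells disagree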;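 further: raw slope of fluorescence over initial fluorescence between 10 and 20 s after thallium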
KCC2 sec2 = KCC2 (human) modulation, second secondary assay; normalized thallium flux at 10 µM; HEK293-KCC2, thallium flux FluoZin2 fluorescence; actives lie on both sides; F/F0 rise rate, 10–20 s post-thallium; shares compounds with KCC2 mod; 3,700 compounds, 23% hits;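 active means thallium flux slope more than 3 SD above or below the plate's solvent-only control mean, mostly below; inconclusive means the two repeat wells disagreed; inactive means no significant shift from solvent-only controls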
HEK counter1 = counter-screen for KCC2 modulators: effect in parental HEK293 cells; shares compounds with KCC2 mod; thallium flux FluoZin2, ouabain; baseline-ratio fluorescence slope, 10–20 s after thallium; thallium flux rate (normalised fluorescence) at 10 µM; 3,700 compounds, 46% hits;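 active means thallium flux rate significantly above the same plate's solvent-only control wells, beyond their mean plus 3 SD; inconclusive means the two replicate wells gave conflicting results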
KCC2 ouabain = KCC2 (human) modulation, ouabain retest; shares compounds with KCC2 mod; HEK293-KCC2, thallium flux FluoZin2 fluorescence; bidirectional: low = inhibitor, high = activator; raw Tl+ flux slope (below DMSO = inhibition, above = activation) at 10 µM; 3,700 compounds, 48% hits;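 active means thallium flux slope beyond 3 SD from same-plate DMSO control mean in most replicates, usually higher, sometimes lower; inconclusive means repeat tests gave conflicting results; inactive means no significant difference from controls in most replicates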;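 further: slope of initial-normalized fluorescence between seconds 10 and 20 after thallium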
HEK counter2 = counter-screen for KCC2 modulators: effect in parental HEK293 cells. shares compounds with KCC2 mod. thallium flux FluoZin-2 fluorescence slope. thallium flux slope at 10 µM. 3,700 compounds, 33% hits;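 active means thallium flux slope above the same plate's solvent-control mean plus 3 SD in both duplicate wells; inconclusive means duplicate wells that disagreed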;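 further: run without ouabain in cells lacking the KCC2 cotransporter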
Of the large screens only hits and unclear results are named; the others gave an inactive call (follow-up assays come after a bar, where shown). Rows were chosen to be rich in hits. Some 3.3% of all compounds tested hit in one or more screens of this group.

COC(=O)c1ccc(NS(=O)(=O)c2ccccc2)o1	none
CCOC(=O)c1cn(-c2c(C)n(C)n(-c3ccccc3)c2=O)c2c(F)c(F)c(F)cc2c1=O	none (no result: ROMK mod, ABCB1 block, PMI act satM6P, PMI act, ABCG2 block)
CCn1c(=S)[nH]c2ccccc21	none (no result: ROMK mod)
COc1ccc(C)cc1S(=O)(=O)Nc1cc(Cl)ccc1Cl	KCC2 mod 9 | KCC2 secondary inactive | KCC2 bumet counter 0.013 | KCC2 sec2 inactive | HEK counter1 0.012 | KCC2 ouabain inactive | HEK counter2 0.013
O=C(O)CCNc1cc2ccccc2cc1C(=O)O	KCC2 mod 5.55 (no result: ROMK mod) | KCC2 secondary inactive | KCC2 bumet counter inactive | KCC2 sec2 inactive | HEK counter1 inactive | KCC2 ouabain inactive | HEK counter2 inactive
CC(=O)c1cccc(NC(=S)NC(=O)c2ccccc2Br)c1	KCC2 mod 7.02 (no result: ROMK mod) | KCC2 secondary 0.014 | KCC2 bumet counter 0.0764 | KCC2 sec2 inactive | HEK counter1 0.0173 | KCC2 ouabain inconclusive | HEK counter2 0.0134
CCOc1ccccc1N1CCN(c2nc3ccccc3nc2C(C#N)C(=O)OC)CC1 (configuration not stated)	none (no result: KCC2 mod) | KCC2 secondary inactive | KCC2 bumet counter inactive | KCC2 sec2 inactive | HEK counter1 inactive | KCC2 ouabain inactive | HEK counter2 inactive
C=CCn1c(SCC#N)nc2ccccc2c1=O	none (no result: ROMK mod)
COc1ccc(NC(=O)Cn2c(=O)sc3ccccc32)c(OC)c1	KCC2 mod -2.9 (no result: ROMK mod) | KCC2 secondary inactive | KCC2 bumet counter inactive | KCC2 sec2 inactive | HEK counter1 inconclusive | KCC2 ouabain inactive | HEK counter2 inactive
O=C(CCNC(=O)Cn1ccc2ccccc2c1=O)NCCN1CCN(c2ccccc2F)CC1	none (no result: ROMK mod, ABCB1 block, PMI act satM6P, PMI act, ABCG2 block)
CCOc1cc(/C=N/NC(=O)CN(CCc2ccccc2)S(=O)(=O)c2ccc(NC(C)=O)cc2)ccc1O	KCC2 mod -6.4 (no result: ROMK mod) | KCC2 secondary inactive | KCC2 bumet counter inactive | KCC2 sec2 inactive | HEK counter1 inactive | KCC2 ouabain inconclusive | HEK counter2 inactive
COc1cccc(-c2nnc3n2N=C(c2cc(OC)ccc2OC)CS3)c1	none (no result: KCC2 mod)
CCOC(=O)c1c(NC(=S)Nc2ccccc2)sc2c1CC(C)(C)SC2	none
COc1ccccc1NS(=O)(=O)c1cc(NC(=O)CNC(=O)c2cc(C)cc(C)c2)ccc1C	none
O=C(COc1ccc2ccccc2c1Br)Nn1cnnc1	KCC2 mod -4.67 | KCC2 secondary inactive | KCC2 bumet counter inconclusive | KCC2 sec2 0.0251 | HEK counter1 inactive | KCC2 ouabain inconclusive | HEK counter2 inactive
COc1ccc(CONS(=O)(=O)c2ccc(NC(C)=O)cc2)cc1Cl	none (no result: ROMK mod)
COc1ccccc1-n1cc(-c2ccc([N+](=O)[O-])cc2)[nH]c1=S	none (no result: ABCB1 block, PMI act satM6P, PMI act, ABCG2 block)
C=C1SC(Nc2c(C)cc(C)cc2C)=NC12CCCCC2	none (no result: ROMK mod, ABCB1 block, PMI act satM6P, PMI act, ABCG2 block)
Cc1ccc(NC(=O)NCc2ccccn2)cc1	none
Cc1cc2nc(C)c(Cc3ccccc3)c(=O)n2[nH]1	none (no result: KCC2 mod)
O=c1cc(CSc2nnc(NC3CCCCC3)s2)nc2sccn12	none
N#C/C(=C\c1ccc(O)c(O)c1)C(=O)NCCCc1ccccc1	none (no result: ROMK mod) | KCC2 secondary inactive | KCC2 bumet counter inactive | KCC2 sec2 inactive | HEK counter1 inactive | KCC2 ouabain inconclusive | HEK counter2 inactive
O=C(NC(=S)Nc1c(Cl)ccc2nsnc12)c1ccco1	KCC2 mod 19 (no result: ROMK mod) | KCC2 secondary 0.021 | KCC2 bumet counter 0.067 | KCC2 sec2 inactive | HEK counter1 0.025 | KCC2 ouabain 0.045 | HEK counter2 0.015
CC(C)/C=C1\CC/C(=C\c2cccnc2)C1=O	KCC2 mod -4.1 | KCC2 secondary inactive | KCC2 bumet counter inactive | KCC2 sec2 inactive | HEK counter1 inactive | KCC2 ouabain inactive | HEK counter2 inactive
CC(Sc1ncc(C(F)(F)F)cc1Cl)C(=O)NCC1CCCO1 (configuration not stated)	none
COc1ccc(C)cc1NS(=O)(=O)c1cccc2nonc12	KCC2 mod 6.52 (no result: ROMK mod) | KCC2 secondary inactive | KCC2 bumet counter 0.0195 | KCC2 sec2 inactive | HEK counter1 inactive | KCC2 ouabain inactive | HEK counter2 inconclusive
COc1ccc(NS(=O)(=O)c2cc(NC(=O)c3ccco3)ccc2N2CCCC2)cc1	none (no result: ROMK mod)
CC(=O)c1ccc(NC(=S)NC(=O)c2c(Cl)c(C)nn2C)cc1	KCC2 mod 15 | KCC2 secondary 0.015 | KCC2 bumet counter 0.066 | KCC2 sec2 inactive | HEK counter1 0.031 | KCC2 ouabain 0.037 | HEK counter2 0.015
CCOC(=O)c1cnc(SC)nc1Sc1ccccc1	none (no result: KCC2 mod) | KCC2 secondary inactive | KCC2 bumet counter inactive | KCC2 sec2 inactive | HEK counter1 inactive | KCC2 ouabain inactive | HEK counter2 inactive
O=C(COC(=O)CCc1nc2ccccc2s1)NCc1ccco1	none
CC1(C)Cc2c(oc3ncn4ncnc4c23)CO1	none (no result: KCC2 mod)
CCOC(=O)c1cc2c(ccn2C)n1CC(=O)N1CCC(Cc2ccccc2)CC1	KCC2 mod -5.9 (no result: ROMK mod) | KCC2 secondary inactive | KCC2 bumet counter inactive | KCC2 sec2 inconclusive | HEK counter1 inactive | KCC2 ouabain 0.016 | HEK counter2 inactive
CN(C)C(=S)NC(=O)C12CC3CC(C)(CC(C)(C3)C1)C2	KCC2 mod 16.8 (no result: ROMK mod, ABCB1 block, PMI act satM6P, PMI act, ABCG2 block) | KCC2 secondary inconclusive | KCC2 bumet counter 0.0386 | KCC2 sec2 inactive | HEK counter1 0.0161 | KCC2 ouabain 0.0251 | HEK counter2 0.0197
CC(=O)c1cccc(NC(=S)NC(=O)c2ccc(Cl)cc2)c1	KCC2 mod 5.49 (no result: ROMK mod) | KCC2 secondary inactive | KCC2 bumet counter 0.0156 | KCC2 sec2 inactive | HEK counter1 0.0109 | KCC2 ouabain inconclusive | HEK counter2 inconclusive
Cc1ccc2c(Cl)cc(Cl)c(OCC(=O)NC(C)(C)C)c2n1	KCC2 mod 6.9 | KCC2 secondary inactive | KCC2 bumet counter 0.031 | KCC2 sec2 inactive | HEK counter1 0.018 | KCC2 ouabain 0.032 | HEK counter2 inconclusive
